OXTR ag: activates the human oxytocin receptor | P30559 | CHO-OTR cells, Fluo-8 calcium fluorescence; normalized: DMSO 0%, oxytocin 100% | activation, % at 3 µM | 320,000 compounds, 0.32% hits;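 active = activation above the mean of all tested compounds plus 3 SD, cutoff set per screening run, cut at about 20% in these data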;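 also: peak over basal fluorescence ratio from a 100 s FLIPR kinetic read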
TAAR1 agonist: agonists of human TAAR1 | Q96RJ0 | AID 624467 | activation, % at 3 µM | 360,000 compounds, 0.99% hits | CHO RD-HGA16 TAAR1, Fluo-8 calcium fluorescence; vehicle wells 0%, saturating PEA agonist 100%;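 active = activation above the mean activation of all test compounds in the run plus 3 SD, cut at about 38% in these data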
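Test system: RD-HGA16 (CHO) cells co-expressing Gα16 and hTAAR1 | Doses: Single dose, 3 µM | Schedule: 17-24 h seeding, 75 min 37 °C dye, 30 min RT | Evaluation: % activation from peak over basal fluorescence ratio, DMSO-to-PEA scaled | Technique: Kinetic Fluo-8 calcium fluorescence | Benchmarks: Low control DMSO, high control PEA (EC100)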
OXTR potentiator: potentiates the human oxytocin receptor response; activation, % at 3 µM; P30559; 320,000 compounds, 0.061% hits; CHO-OTR cells, Fluo-8 calcium fluorescence, potentiator mode; 0% = oxytocin EC15, 100% = EC100;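 active = activation above that plate's cutoff, the mean activation of tested compounds plus 3 SD, cut at about 6.6% in these data, passing the limit was not always enough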
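Assay system: CHO cell line stably expressing human OTR. Reagent: EC15 oxytocin agonist. Dosing: single dose, 3.0 µM nominal final compound concentration. Timing: compound 6 min at room temperature before oxytocin, 100 s read. Signal: kinetic Fluo-8 calcium fluorescence. Controls: oxytocin EC15 low and EC100 high.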
V1aR counter: counter-screen for oxytocin receptor agonists: human V1a receptor agonists. AID 2797. 320,000 compounds, 0.25% hits. P37288. CHO-V1R cells, Fluo-8 calcium fluorescence, agonist mode; 0% DMSO, 100% 3 nM vasopressin. activation, % at 3 µM;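 active = activation above the mean activation of all tested compounds plus 3 SD, per screening run, cut at about 20% in these data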;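 also: signal is peak over basal fluorescence ratio across a 100 second FLIPR read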
Target sequence (P37288 whole entry, looked up): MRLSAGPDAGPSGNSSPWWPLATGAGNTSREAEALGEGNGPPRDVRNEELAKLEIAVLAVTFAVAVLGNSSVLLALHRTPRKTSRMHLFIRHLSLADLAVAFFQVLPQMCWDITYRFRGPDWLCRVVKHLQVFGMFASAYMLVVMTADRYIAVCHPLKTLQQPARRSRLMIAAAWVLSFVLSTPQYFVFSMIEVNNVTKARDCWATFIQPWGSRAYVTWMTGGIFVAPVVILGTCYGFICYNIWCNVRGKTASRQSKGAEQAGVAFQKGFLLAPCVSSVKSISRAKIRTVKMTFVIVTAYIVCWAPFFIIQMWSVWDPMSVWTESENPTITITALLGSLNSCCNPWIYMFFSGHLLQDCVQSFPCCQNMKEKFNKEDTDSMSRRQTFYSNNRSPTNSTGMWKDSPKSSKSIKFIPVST
TAAR1 antagonist: antagonists of human TAAR1. Q96RJ0. CHO RD-HGA16 TAAR1, Fluo-8 calcium fluorescence, antagonist. inhibition, % at 3 µM. 360,000 compounds, 1.5% hits. AID 624466;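 active = inhibition above a per-plate cutoff, the mean inhibition of test compounds on that plate plus 3 SD, cut at about 49% in these data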
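Assay system: CHO-derived RD-HGA16 cells stably expressing human TAAR1 plus Gα16. Timing: 140 s kinetic read after compound, 140 s after agonist. Technique: kinetic Fluo-8 calcium fluorescence measurement. Measure: % inhibition of agonist calcium response.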
TAAR1 ag confirm: human TAAR1 agonism, confirmed. shares compounds with TAAR1 agonist. CHO RD-HGA16 TAAR1, Fluo-8 calcium fluorescence; scaled: DMSO 0%, maximal phenethylamine 100%. activation, % at 3 µM. 2,400 compounds, 82% hits;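 active = activation above a cutoff set at the run's mean compound activation plus 3 SD, cut at about 39% in these data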
Ga16 ag counter: nonselective agonism, TAAR1 counter-screen. shares compounds with TAAR1 agonist. CHO-Ga16 parental, Fluo-8 calcium fluorescence; normalized to maximal ATP response, DMSO zero. activation, % at 3 µM. 2,400 compounds, 50% hits. AID 651787;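 active = activation above the run cutoff, the mean activation over all tested wells plus 3 SD, cut at about 12% in these data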
TAAR1 desensitize: TAAR1 response desensitization, agonist counter-screen | shares compounds with TAAR1 agonist | CHO RD-HGA16 hTAAR1, Fluo-8 calcium, beta-PEA response inhibition | inhibition, % at 3 µM | 2,400 compounds, 46% hits;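 active = inhibition above the run cutoff, the mean inhibition of all test compounds plus 3 SD, cut at about 49% in these data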;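 also: beta-PEA stimulus applied at its EC80; loss of beta-PEA calcium signal after compound pretreatment read as receptor desensitization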
Ga16 nonsel ant: nonselective Ga16 antagonist in TAAR1 agonist counter-screen | shares compounds with TAAR1 agonist | CHO-Ga16 ATP-induced calcium, Fluo-8 fluorescence | inhibition, % at 3 µM | 2,400 compounds, 39% hits | AID 651952;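 active = inhibition above the plate's mean compound inhibition plus 3 SD, computed per plate, cut at about 22% in these data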
Hits are given with their value. Compounds with a hit are over-represented: about 2.3% of the library has one in this group of screens.

CCC1(C)OC(c2ccccc2)=C/C(=C/C=C2C(=O)NC(=O)NC2=O)O1 (centres undefined) was read as TAAR1 agonist 70.2, TAAR1 antagonist 67.9, TAAR1 ag confirm inactive, Ga16 ag counter 23.7, TAAR1 desensitize inactive and Ga16 nonsel ant 41.9.
`CCCCOc1ccc(CCN)cc1Cl` gave OXTR ag inactive, TAAR1 agonist 86.6, OXTR potentiator inactive, V1aR counter inactive, TAAR1 antagonist 67.3, TAAR1 ag confirm 98.9, Ga16 ag counter 17.9, TAAR1 desensitize 84.1 and Ga16 nonsel ant inactive.
`Cc1ccc2nc(-c3ccc(CN4CCC(n5c(=O)[nH]c6ccccc65)CC4)cc3)c(-c3ccccc3)nc2c1` gave TAAR1 agonist inactive and TAAR1 antagonist inactive.
COc1cc(O)cc2c1C(=O)OC(C)CCCC(=O)CCC/C=C\2 (centres undefined) was read as OXTR ag inactive, TAAR1 agonist 55.2, OXTR potentiator inactive, V1aR counter inactive, TAAR1 antagonist inactive, TAAR1 ag confirm inactive, Ga16 ag counter 26.3, TAAR1 desensitize inactive and Ga16 nonsel ant 22.8.
For COC(=O)C1=C(c2cccc(OCc3ccccc3)c2)C[C@@H]2CC[C@H]1N2C(=O)NCc1ccccc1C(F)(F)F the results were OXTR ag inactive, TAAR1 agonist inactive, OXTR potentiator inactive, V1aR counter inactive and TAAR1 antagonist inactive.
`Cc1ccc(-n2c(C)nc3ccccc3c2=O)cc1C` gave OXTR ag inactive, TAAR1 agonist inactive, OXTR potentiator inactive, V1aR counter inactive and TAAR1 antagonist inactive.
COc1ccc(CCN)cc1O was read as OXTR ag inactive, TAAR1 agonist 46.9, OXTR potentiator inactive, V1aR counter inactive, TAAR1 antagonist inactive, TAAR1 ag confirm 61.7, Ga16 ag counter inactive, TAAR1 desensitize inactive and Ga16 nonsel ant inactive.
O=C(Nc1ccc(Cl)cc1)Nc1nccs1 was read as OXTR ag inactive, TAAR1 agonist 50.0, OXTR potentiator inactive, V1aR counter inactive, TAAR1 antagonist inactive, TAAR1 ag confirm 56.2, Ga16 ag counter inactive, TAAR1 desensitize inactive and Ga16 nonsel ant 22.0.
`COc1ccc(CN2Cc3cnnn3-c3ccccc3C2C)cc1` (centres undefined) gave TAAR1 agonist inactive and TAAR1 antagonist inactive.
`CCOC(=O)C(O)(c1ccc(NC(=S)NC(=O)c2ccc(Cl)cc2Cl)c(C)c1)C(F)(F)F` (centres undefined) gave OXTR ag 32.0, TAAR1 agonist 76.1, OXTR potentiator inactive, V1aR counter 34.2, TAAR1 antagonist 99.2, TAAR1 ag confirm 95.8, Ga16 ag counter 55.7, TAAR1 desensitize 106.6 and Ga16 nonsel ant 84.6.
For O=C(CCC(=O)N1C[C@H]2C[C@@H](C1)c1cccc(=O)n1C2)NCc1ccc(F)cc1 the results were OXTR ag inactive, TAAR1 agonist inactive, OXTR potentiator inactive, V1aR counter inactive and TAAR1 antagonist inactive.
`COc1cc2c(cc1OC)C13CCN4CC5CCOC6CC(=O)N2C1C6C5CC43` (centres undefined) gave TAAR1 agonist inactive and TAAR1 antagonist inactive.
COP(=O)(OC)OC=C(Cl)Cl was read as TAAR1 agonist inactive and TAAR1 antagonist inactive.
`NC(N)=N/N=C/c1cn(-c2ccccc2)nc1-c1cccs1` gave OXTR ag inactive, TAAR1 agonist 47.0, OXTR potentiator inactive, V1aR counter inactive, TAAR1 antagonist inactive, TAAR1 ag confirm 76.0, Ga16 ag counter inactive, TAAR1 desensitize inactive and Ga16 nonsel ant inactive.
COc1cc(C(O)CN)ccc1O (centres undefined) was read as OXTR ag inactive, TAAR1 agonist inactive, OXTR potentiator inactive, V1aR counter inactive and TAAR1 antagonist inactive.

Assay outcomes: PubChem BioAssay, The Scripps Research Institute Molecular Screening Center
